We go through two substances from PMC4477344 (Diabetes, 2015).

Where no end group is shown, it is not given here.

In series [1] the test system is diet-induced obese (DIO) mice. The series can be described thus: GLP-1. The class given is in vivo, C57BL/6J male mice. Particulars: continuous infusion for up to 16 weeks. Summed up: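 Mice were started on high-fat diet at 6–10 weeks of age and fed it for 7–22 weeks. At 13–28 weeks of age they were randomized by body weight and given osmotic minipumps delivering vehicle (0.154 mol/L NaCl/0.2% human serum albumin) or test compound at 50–70 nmol/kg/day for […]. Body weight was recorded weekly and food intake twice weekly. Fat and lean mass were measured by DXA at week 15. n = 6 per group.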

The subject of a further series is Dpp4. Particulars: cited from earlier work.

On to LVKGR-NH2 [GLP-1(32-36)amide], for which the adverse effects result in series [1] is “No adverse effects”.

As for GLP-1(7-36)amide, the “time of cleavage in vivo by Dpp4 to GLP-1(9-36)amide” value in the series with Dpp4 was 1 to 2 min.
